In ChEMBL document CHEMBL1828628, “Discovery of a tetrahydroisoquinoline-based hydroxamic acid derivative (ZYJ-34c) as histone deacetylase inhibitor with potent oral antitumor activities” (J Med Chem, 2011):
Calls of active or inactive are those of the source. The calls are words filed in the database; no cut-off is given here.

Key:
Mus musculus [1] = test: Toxicity in human MDA-MB-231 cells xenografted BALB/c nu mouse assessed as signs of organ toxicity at 90 mg/kg, po qd for 19 days; type: organism-based; design: dose 90 mg/kg, route oral; settings: in vivo, 456 h
Mus musculus [2] = test: Toxicity in human MDA-MB-231 cells xenografted BALB/c nu mouse assessed as signs of organ toxicity at 60 mg/kg, ip qd for 19 days; type: organism-based; design: dose 60 mg/kg, route intraperitoneal; settings: in vivo, 456 h
Mus musculus [3] = test: Toxicity in human HCT116 cells xenografted BALB/c nu mouse assessed as signs of organ toxicity at 90 mg/kg, po qd for 19 days; type: organism-based, HCT-116; design: dose 90 mg/kg, route oral; settings: in vivo, 456 h
Mus musculus [4] = test: Toxicity in mouse H22 cells xenografted Kunming mouse assessed as change in body weight at 60 mg/kg, po qd for 19 days; type: organism-based; design: dose 60 mg/kg, route oral; settings: in vivo, 456 h
Mus musculus [5] = test: Toxicity in mouse H22 cells xenografted Kunming mouse assessed as signs of organ toxicity at 90 mg/kg, po qd for 19 days; type: organism-based; design: dose 90 mg/kg, route oral; settings: in vivo, 456 h
Mus musculus [6] = test: Toxicity in mouse H22 cells xenografted Kunming mouse assessed as signs of organ toxicity at 60 mg/kg, po qd for 19 days; type: organism-based; design: dose 60 mg/kg, route oral; settings: in vivo, 456 h
PC-3 = test: Antiproliferative activity against human PC3 cells after 48 hrs by MTT assay; type: functional, cell-based; settings: PC-3, 48 h
MDA-MB-231 [7] = test: Cell cycle arrest in human MDA-MB-231 cells assessed as accumulation at G2 phase at 2 to 5 uM after 48 hrs using propidium iodide staining by flow cytometric analysis; type: functional, cell-based
Method in brief: (§1)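 MDA-MB-231 cells were seeded at 4 × 10^5 per well and incubated overnight, then treated for 48 h. Cells were fixed overnight in 70% ethanol phosphate buffer and washed twice with PBS. They were treated with DNase-free RNase A (1 mg/mL) for 30 min, then stained with propidium iodide for 30 min in the dark at room temperature. DNA content was read by FACScan flow cytometry.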

MDA-MB-231 [8] = test: Cell cycle arrest in human MDA-MB-231 cells assessed as accumulation at G1 phase at 0.5 uM after 48 hrs using propidium iodide staining by flow cytometric analysis; type: functional, cell-based; method in brief: as §1
HCT-116 [9] = test: Antitumor activity against human HCT116 cells xenografted in BALB/c nu mouse assessed as tumor growth inhibition at 60 mg/kg, po qd for 19 days relative to control; type: functional
Method in brief: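 Female athymic BALB/c-nu mice, 5–6 weeks old, were inoculated subcutaneously in the right flank with RPMI1640/10% FBS-cultured tumor cells (5 × 10^6 for MDA-MB-231). At about 100 mm3 (~10 days), mice were randomized 6 per group and dosed orally or intraperitoneally for 19 days. Vehicle controls received PBS containing DMSO. TGI = (control − treated mean tumor weight)/control mean tumor weight, at end of treatment.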

[10] = molecular target: 72 kDa type IV collagenase (Homo sapiens) (UniProt P08253); test: Inhibition of MMP2
Chain of 72 kDa type IV collagenase (Homo sapiens) (P08253 110-660 limits assumed): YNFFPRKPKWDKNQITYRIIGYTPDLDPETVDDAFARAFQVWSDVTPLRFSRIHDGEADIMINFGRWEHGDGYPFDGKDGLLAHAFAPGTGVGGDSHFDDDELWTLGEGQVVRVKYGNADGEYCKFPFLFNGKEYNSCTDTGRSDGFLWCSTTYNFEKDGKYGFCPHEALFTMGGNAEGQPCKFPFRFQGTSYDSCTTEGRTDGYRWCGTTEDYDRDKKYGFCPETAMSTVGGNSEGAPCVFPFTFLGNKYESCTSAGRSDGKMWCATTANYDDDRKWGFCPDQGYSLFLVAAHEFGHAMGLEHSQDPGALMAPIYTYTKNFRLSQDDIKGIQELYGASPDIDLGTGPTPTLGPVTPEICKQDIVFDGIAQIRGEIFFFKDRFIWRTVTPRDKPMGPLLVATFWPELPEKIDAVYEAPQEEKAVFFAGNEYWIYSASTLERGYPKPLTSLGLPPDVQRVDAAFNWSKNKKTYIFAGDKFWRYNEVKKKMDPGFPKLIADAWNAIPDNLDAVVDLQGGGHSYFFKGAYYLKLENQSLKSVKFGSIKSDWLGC

Mus musculus [11] = test: Toxicity in human MDA-MB-231 cells xenografted BALB/c nu mouse assessed as change in body weight at 90 mg/kg, ip qd for 19 days; type: organism-based; design: dose 90 mg/kg, route intraperitoneal; settings: in vivo, 456 h
Method in brief: (§2)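 Female BALB/c-nu mice, 5–6 weeks old, bearing subcutaneous right-flank xenografts. Mice were randomized 6 per group at about 100 mm3 tumor size. Dosing was oral or intraperitoneal for 19 days; controls received an equal volume of PBS containing DMSO. Body weight was monitored regularly during treatment, and tumors were measured by caliper every three days.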

Mus musculus [12] = test: Toxicity in human MDA-MB-231 cells xenografted BALB/c nu mouse assessed as change in body weight at 90 mg/kg, po qd for 19 days; type: organism-based; design: dose 90 mg/kg, route oral; settings: in vivo, 456 h; method in brief: as §2
Mus musculus [13] = test: Toxicity in human MDA-MB-231 cells xenografted BALB/c nu mouse assessed as change in body weight at 60 mg/kg, ip qd for 19 days; type: organism-based; design: dose 60 mg/kg, route intraperitoneal; settings: in vivo, 456 h; method in brief: as §2
Mus musculus [14] = test: Toxicity in human HCT116 cells xenografted BALB/c nu mouse assessed as change in body weight at 90 mg/kg, po qd for 19 days; type: organism-based, HCT-116; design: dose 90 mg/kg, route oral; settings: in vivo, 456 h; method in brief: as §2
Mus musculus [15] = test: Toxicity in human HCT116 cells xenografted BALB/c nu mouse assessed as change in body weight at 60 mg/kg, po qd for 19 days; type: organism-based, HCT-116; design: dose 60 mg/kg, route oral; settings: in vivo, 456 h; method in brief: as §2
Mus musculus [16] = test: Toxicity in human MDA-MB-231 cells xenografted BALB/c nu mouse assessed as signs of organ toxicity at 90 mg/kg, ip qd for 19 days; type: organism-based; design: dose 90 mg/kg, route intraperitoneal; settings: in vivo, 456 h
Histone deacetylase = test: Inhibition of HDAC in human HeLa cell nuclear extracts using Boc-Lys (acetyl)-AMC as substrate after 30 mins by fluorescence assay; type: protein assay
Method in brief: (§3)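 Enzyme (HeLa nuclear extract, HDAC6 or HDAC8) preincubated 5 min with a series of compound concentrations. Fluorogenic Boc-Lys(acetyl)-AMC substrate then added and incubated 37 °C for 30 min. Reaction stopped with developer containing trypsin and TSA, 20 min at 37 °C. Fluorescence read at ex 390/em 460 nm. Inhibition taken relative to control wells; IC50 from regression of concentration/inhibition data.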

Histone deacetylase 8 = molecular target: T1, Histone deacetylase 8 (Homo sapiens, UniProt Q9BY41); test: Inhibition of HDAC8 using Boc-Lys (acetyl)-AMC as substrate after 30 mins by fluorescence assay; method in brief: as §3
T1 sequence (Q9BY41 whole entry): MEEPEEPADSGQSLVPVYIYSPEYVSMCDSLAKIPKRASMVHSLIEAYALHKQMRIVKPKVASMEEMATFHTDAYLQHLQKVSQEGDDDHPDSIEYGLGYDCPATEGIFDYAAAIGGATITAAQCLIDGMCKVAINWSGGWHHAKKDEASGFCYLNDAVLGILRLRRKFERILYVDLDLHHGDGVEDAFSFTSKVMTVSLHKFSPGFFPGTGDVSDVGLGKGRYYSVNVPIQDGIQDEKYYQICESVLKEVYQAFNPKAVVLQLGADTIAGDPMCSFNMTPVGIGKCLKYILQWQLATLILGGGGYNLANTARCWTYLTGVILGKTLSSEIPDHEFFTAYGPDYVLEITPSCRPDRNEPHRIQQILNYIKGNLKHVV

MDA-MB-231 [17] = test: Antiproliferative activity against human MDA-MB-231 cells after 48 hrs by MTT assay; type: functional, cell-based; settings: MDA-MB-231, 48 h
Method in brief: (§4)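 Cells kept in RPMI1640 with 10% FBS at 37 °C, 5% CO2. Cells were passaged into 96-well plates the day before dosing and left ≥4 h before compound addition. Exposure was 48 h, then 0.5% MTT for 4 h. Formazan was extracted with DMSO for 15 min and read at 570 nm. IC50 was derived from inhibition ratios; mean of three experiments.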

HCT-116 [18] = test: Antiproliferative activity against human HCT116 cells after 48 hrs by MTT assay; type: functional, cell-based; settings: HCT-116, 48 h; method in brief: as §4
HeLa = test: Antiproliferative activity against human HeLa cells after 48 hrs by MTT assay; type: functional, cell-based; method in brief: as §4

Structure (SMILES): CC[C@H](C)[C@H](NC(=O)CC(C)(C)C)C(=O)N1Cc2cc(OCC(=O)NO)ccc2C[C@H]1C(=O)Nc1ccc(OC)cc1
- Activity (Mus musculus [1]): Non-toxic
- Activity (Mus musculus [2]): Non-toxic
- Activity (Mus musculus [3]): Non-toxic
- Activity (Mus musculus [4]): Non-toxic
- Activity (Mus musculus [5]): Non-toxic
- Activity (Mus musculus [6]): Non-toxic
- IC50 (PC-3): 830 nM
- Activity (MDA-MB-231 [7]): Active
- Activity (MDA-MB-231 [8]): Active
- T/C (HCT-116 [9]): 85%
- inhibition in vivo at 60 mg/kg (HCT-116 [9]; Mus musculus, HCT-116, 456 h, read-out: TGI): 32%
- inhibition [10]: inactive
- Activity (Mus musculus [11]): Non-toxic
- Activity (Mus musculus [12]): Non-toxic
- Activity (Mus musculus [13]): Non-toxic
- Activity (Mus musculus [14]): Non-toxic
- Activity (Mus musculus [15]): Non-toxic
- Activity (Mus musculus [16]): Non-toxic
- IC50 (Histone deacetylase): 0.052 µM
- IC50 (Histone deacetylase 8): 146 nM
- IC50 (MDA-MB-231 [17]): 580 nM
- IC50 (HCT-116 [18]): 770 nM
- IC50 (HeLa): 56.1 µM
